One assay relates to Proteus vulgaris. In words: Minimum inhibitory concentration measured against Proteus vulgaris (ATCC 13315). Format: functional. In outline:
(§1)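 Agar dilution MIC on Mueller-Hinton agar supplemented with CaCl2 and MgCl2 (NCCLS standards), 2-fold dilutions. Compounds tested as sulfate salts dissolved in sterile water; values expressed in mg/L of free base, with base content determined by 1H NMR. Spots of 10^4-10^5 CFU applied by multipoint inoculator. Growth read visually after 24 h at 37 °C.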

The next assay deals with Salmonella typhimurium. In words: Minimum inhibitory concentration measured against Salmonella Typhimurium (ATCC 14028). Format: functional, Salmonella enterica subsp. enterica serovar Typhimurium. The settings on record: Salmonella enterica. The method, boiled down:
as §1

The test system of a further assay is Bacillus subtilis. In words: Minimum inhibitory concentration measured against Bacillus subtilis (ATCC 6633). The format is functional. In outline:
as §1

Assay [1] has as its system Serratia marcescens. The experiment in a line: Minimum inhibitory concentration measured against CDC 87457 strain. The format is functional. In outline:
as §1

In another assay the test system is Enterobacter cloacae. In words: Minimum inhibitory concentration measured against Enterobacter cloacae (ATCC 23355). Format: functional. The method, boiled down: as §1
The next assay deals with Escherichia coli. In words: Minimum inhibitory concentration measured against Escherichia coli (ATCC 25922). The format is functional. The method, boiled down: as §1
The subject of the next assay is Citrobacter freundii. The experiment in a line: Minimum inhibitory concentration measured against Citrobacter freundii (ATCC 8090). Format: functional. In outline: as §1
The test system of another assay is Staphylococcus aureus. In words: Minimum inhibitory concentration measured against Staphylococcus aureus (ATCC 25923). The format is functional. In outline:
as §1

Another assay concerns Enterococcus faecalis. In words: Minimum inhibitory concentration measured against […] faecalis (ATCC 19431). Format: functional. The method, boiled down:
as §1

The test system of assay [2] is Serratia marcescens. In words: Minimum inhibitory concentration measured against Serratia marcescens (ATCC 8100). The format is functional. In outline: as §1
The next assay relates to Klebsiella pneumoniae. In words: Minimum inhibitory concentration measured against Klebsiella pneumoniae (ATCC 13883). Format: functional. The method, boiled down: as §1
For another assay, the system named is Pseudomonas aeruginosa. In words: Minimum inhibitory concentration measured against Pseudomonas aeruginosa (NCTC 10701). Format: functional. The method, boiled down: as §1
Another assay concerns Klebsiella aerogenes. The experiment in a line: Minimum inhibitory concentration measured against Enterobacter aerogenes (ATCC 13048). The format is functional. The method, boiled down:
as §1

The subject of assay [3] is Staphylococcus epidermidis. The experiment in a line: Minimum inhibitory concentration measured against Staphylococcus epidermidis (ATCC 12228). The format is functional. The method, boiled down:
as §1

SMILES strings stand for the structures. Values after ≈ are worked out from the molar mass of the structure shown.

The values that follow come from ChEMBL document CHEMBL1125903, “New derivatives of kanamycin B obtained by modifications and substitutions in position 6". 1. Synthesis and microbiological evaluation” (1991).

For orientation: MIC means the least concentration at which growth counts as inhibited. Consider `NC[C@H]1O[C@H](O[C@H]2[C@H](O)[C@@H](O[C@H]3O[C@H](CO)[C@@H](O)[C@H](N)[C@H]3O)[C@H](N)C[C@@H]2N)[C@H](N)[C@@H](O)[C@@H]1O` [BEKANAMYCIN], for which the minimal inhibitory concentration (MIC) was found to be 0.25 µg/mL (≈ 0.517 µM) against Proteus vulgaris; 1 µg/mL (≈ 2.07 µM) against Salmonella typhimurium; 0.5 µg/mL (≈ 1.03 µM) against Bacillus subtilis; 1 µg/mL (≈ 2.07 µM) in the assay on Serratia marcescens [1]; 0.25 µg/mL (≈ 0.517 µM) in the assay on Enterobacter cloacae; 1 µg/mL (≈ 2.07 µM) with Escherichia coli. Besides, the MIC amounted to 0.5 µg/mL (≈ 1.03 µM) with Citrobacter freundii; 0.5 µg/mL (≈ 1.03 µM) with Staphylococcus aureus; 16 µg/mL (≈ 33.1 µM) against Enterococcus faecalis; 1 µg/mL (≈ 2.07 µM) against Serratia marcescens [2]; 0.25 µg/mL (≈ 0.517 µM) with Klebsiella pneumoniae; 32 µg/mL (≈ 66.2 µM) against Pseudomonas aeruginosa. Also, the minimum inhibitory concentration (MIC) against Klebsiella aerogenes worked out at 0.5 µg/mL (≈ 1.03 µM); in [3], 0.25 µg/mL (≈ 0.517 µM).

As for `CCCSCC1OC(OC2C(NC(=O)OC(C)(C)C)CC(NC(=O)OC(C)(C)C)C(OC3OC(CNC(=O)OC(C)(C)C)C(O)C(O)C3NC(=O)OC(C)(C)C)C2O)C(O)C(NC(=O)OC(C)(C)C)C1O` (stereo not drawn), the MIC in the assay with Proteus vulgaris is 1 µg/mL (≈ 0.959 µM); against Salmonella typhimurium, 8 µg/mL (≈ 7.68 µM); in the assay with Bacillus subtilis it was 4 µg/mL (≈ 3.84 µM); with Enterobacter cloacae it was 0.25 µg/mL (≈ 0.24 µM); with Escherichia coli, 2 µg/mL (≈ 1.92 µM); with Citrobacter freundii, 1 µg/mL (≈ 0.959 µM). In addition, the MIC was 1 µg/mL (≈ 0.959 µM) in the assay on Staphylococcus aureus; 8 µg/mL (≈ 7.68 µM) against Enterococcus faecalis; over 64 µg/mL against Serratia marcescens [2]; 2 µg/mL (≈ 1.92 µM) against Klebsiella pneumoniae; over 64 µg/mL in the assay with Pseudomonas aeruginosa; 4 µg/mL (≈ 3.84 µM) in the assay on Klebsiella aerogenes. Further, in [3], inhibition of growth (MIC) required 0.25 µg/mL (≈ 0.24 µM).

In the case of `CCCCCC(=O)N(CCCC)CC1OC(OC2C(NC(=O)OC(C)(C)C)CC(NC(=O)OC(C)(C)C)C(OC3OC(CNC(=O)OC(C)(C)C)C(O)C(O)C3NC(=O)OC(C)(C)C)C2O)C(O)C(NC(=O)OC(C)(C)C)C1O` (stereo not drawn), the minimal inhibitory concentration (MIC) against Proteus vulgaris was over 64 µg/mL; in the assay on Salmonella typhimurium, over 64 µg/mL; in the assay on Bacillus subtilis, over 64 µg/mL; against Enterobacter cloacae, 32 µg/mL (≈ 28.1 µM); against Escherichia coli, over 64 µg/mL; in the assay with Citrobacter freundii it was over 64 µg/mL. For the same molecule, the minimal inhibitory concentration (MIC) in the assay on Staphylococcus aureus, in the assay with Enterococcus faecalis, in the assay with Serratia marcescens [2], against Klebsiella pneumoniae, in the assay on Pseudomonas aeruginosa and against Klebsiella aerogenes was over 64 µg/mL throughout. For the same molecule, the MIC in assay [3] is over 64 µg/mL.

On to `CC(=O)N(C)CC1OC(OC2C(NC(=O)OC(C)(C)C)CC(NC(=O)OC(C)(C)C)C(OC3OC(CNC(=O)OC(C)(C)C)C(O)C(O)C3NC(=O)OC(C)(C)C)C2O)C(O)C(NC(=O)OC(C)(C)C)C1O` (stereo not drawn), for which the MIC was determined as 8 µg/mL (≈ 7.7 µM) against Proteus vulgaris; 64 µg/mL (≈ 61.6 µM) in the assay with Salmonella typhimurium; 32 µg/mL (≈ 30.8 µM) in the assay with Bacillus subtilis; 1 µg/mL (≈ 0.962 µM) in the assay with Enterobacter cloacae; 32 µg/mL (≈ 30.8 µM) in the assay with Escherichia coli; 8 µg/mL (≈ 7.7 µM) in the assay on Citrobacter freundii. The MIC in the assay on Staphylococcus aureus was 4 µg/mL (≈ 3.85 µM); against Enterococcus faecalis, over 64 µg/mL; against Serratia marcescens [2], over 64 µg/mL; against Klebsiella pneumoniae, 8 µg/mL (≈ 7.7 µM); with Pseudomonas aeruginosa it was over 64 µg/mL; against Klebsiella aerogenes, 32 µg/mL (≈ 30.8 µM). The molecule further gave an MIC in assay [3] of 2 µg/mL (≈ 1.92 µM).
